Activity calls are given as the source filed them. The rule behind the calls is not given here.
Each compound was assayed on Nicotiana tabacum (assay: Cytokinin activity in tobacco callus assessed as stimulation of callus growth relative to 6-benzylaminopurine).
Type: functional, organism-based
Outline: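 Compounds dissolved in DMSO, diluted with water to 5 × 10^-2 M stock, then diluted in medium to 10^-8 to 10^-4 M. Final DMSO ≤0.2%; solvent control 0.2% DMSO. Readout was cytokinin-dependent tobacco callus growth. Activity is expressed relative to 10^-6 M BAP (=100%) at each compound's optimal concentration. Five replicates per concentration; whole test run at least twice.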
For `COc1ccc(CNc2ncnc3c2ncn3C2CCCCO2)c(OC)c1OC` (centres undefined), the Activity was “inactive”. For `COc1ccc(CNc2ncnc3c2ncn3C2CCCCO2)cc1OC` (centres undefined), the Activity was “inactive”. For `COc1cc(CNc2ncnc3c2ncn3C2CCCCO2)cc(OC)c1` (centres undefined), the Activity was “inactive”. `COc1ccc(CNc2ncnc3c2ncn3C2CCCCO2)c(OC)c1` (centres undefined) was tested, and the Activity was “inactive”.

— ChEMBL document CHEMBL1153925, “Synthesis, characterization and biological activity of ring-substituted 6-benzylamino-9-tetrahydropyran-2-yl and 9-tetrahydrofuran-2-ylpurine derivatives” (Bioorg Med Chem, 2009)
